In ChEMBL document CHEMBL2440094, “Thiazolidinone-peptide hybrids as dengue virus protease inhibitors with antiviral activity in cell culture” (J Med Chem, 2013):
The source made the active and inactive calls. The rule behind the calls is not given here.

How the values were obtained:
Huh-7 [1] = assay: Cytotoxicity against human HuH7 cells at <50 uM after 48 hrs by firefly reporter assay; assay type: cell-based; conditions: huh-7, 48 h
Outline: (§1)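 Uninfected Huh-7 cells stably expressing firefly luciferase, seeded 5000/well and incubated overnight at 37 °C. Compound added at 1.56–50 μM, plus 100, 200 and 400 μM, then incubated as for infected cells (further 48 h after the 4 h point). Firefly luminescence read with 70 μM luciferin and 2 mM ATP. Mean of three wells as percent of DMSO control.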

[2] = Solubility of the compound in PBS buffer; assay type: physicochemical
dengue virus type 2 [3] = assay: Antiviral activity against Dengue virus 2 infected in human Huh-7 cells assessed as inhibition of viral replication after 48 hrs by luciferase reporter gene assay; assay type: functional, organism-based; conditions: Huh-7, 48 h
Outline: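 Huh-7 cells seeded 5000/well, incubated overnight at 37 °C, then given compound (1.56–50 μM final, 2-fold series in DMEM with 10% FCS). Dengue 2 renilla luciferase reporter virus (MOI 10) added 4 h later. After 48 h at 37 °C, cells lysed and renilla luminescence read with coelenterazine. At least four wells per concentration, expressed relative to DMSO control. EC50 by nonlinear regression.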

Dengue virus [4] = assay: Mixed type inhibition of Dengue virus NS2B-NS3 protease expressed in Escherichia coli BL 21 (DE3) using Abz-Nle-Lys-Arg-Arg-Ser-3-(NO2)Tyr as substrate by Cornish-Bowden plot analysis
Outline: (§2)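 DEN2 NS2B–NS3 FRET assay run at inhibitor 0–6 μM (prior-series compounds 5–50 μM) and substrate 50, 100, 150 and 200 μM, in triplicate, with inner-filter correction. Ki from Dixon plots (1/v vs [I]) and Ki′ from Cornish-Bowden plots (S/v vs [I]). Inhibition mode assigned from these plots.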

[5] = Inhibition of Dengue virus NS2B-NS3 protease expressed in Escherichia coli BL 21 (DE3) using Abz-Nle-Lys-Arg-Arg-Ser-3-(NO2)Tyr as substrate assessed as enzyme-substrate-inhibitor complex by Cornish-Bowden plot analysis; outline: as §2
[6] = Inhibition of Dengue virus NS2B-NS3 protease expressed in Escherichia coli BL 21 (DE3) using Abz-Nle-Lys-Arg-Arg-Ser-3-(NO2)Tyr as substrate assessed as enzyme-inhibitor complex by Cornish-Bowden plot analysis; conditions: in the assay text read “Dixon plot” for “Cornish-Bowden plot”; outline: as §2
[7] = Inhibition of Dengue virus NS2B-NS3 protease expressed in Escherichia coli BL 21 (DE3) using Abz-Nle-Lys-Arg-Arg-Ser-3-(NO2)Tyr as substrate after 15 mins
[8] = target: Prothrombin (Homo sapiens) (UniProt P00734); assay: Inhibition of thrombin (unknown origin) using Boc-Val-Pro-Arg-AMC as substrate at 25 uM after 10 mins by continuous fluorimetric assay
Outline: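 Thrombin (10 nM) preincubated 15 min with inhibitor (25 μM final) in 50 mM Tris-HCl pH 7.5, 150 mM NaCl, 0.05% Tween 20. Boc-Val-Pro-Arg-AMC then added to 50 μM (Km 16 μM). Fluorescence (ex 355 nm, em 460 nm) followed for 10 min as slope. Triplicate; percent inhibition versus no-inhibitor control.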

West Nile virus = assay: Inhibition of West Nile virus NS2B-NS3 protease expressed in Escherichia coli BL 21 (DE3) using Abz-Gly-Leu-Lys-Arg-Gly-Gly-3-(NO2)Tyr as substrate at 50 uM after 15 mins
Dengue virus [9] = assay: Inhibition of Dengue virus NS2B-NS3 protease expressed in Escherichia coli BL 21 (DE3) using Abz-Nle-Lys-Arg-Arg-Ser-3-(NO2)Tyr as substrate at 50 uM after 15 mins
Dengue virus [10] = assay: Mixed/noncompetitive type inhibition of Dengue virus NS2B-NS3 protease expressed in Escherichia coli BL 21 (DE3) using Abz-Nle-Lys-Arg-Arg-Ser-3-(NO2)Tyr as substrate by Cornish-Bowden plot analysis; outline: as §2
[11] = Permeability of the compound by PAMPA; assay type: ADME; conditions: read-out: permeability
Outline: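 PAMPA with precoated trilayer lipid/oil/lipid membranes, donor wells holding 200 μM compound in PBS pH 7.4 (2% DMSO final), in triplicate. Incubated 5 h at room temperature. Donor and acceptor concentrations determined by UV plate reader or HPLC-UV against calibration curves. Pe and mass retention R calculated.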

Dengue virus [12] = assay: Uncompetitive inhibition of Dengue virus NS2B-NS3 protease expressed in Escherichia coli BL 21 (DE3) using Abz-Nle-Lys-Arg-Arg-Ser-3-(NO2)Tyr as substrate by Cornish-Bowden plot analysis; outline: as §2
Dengue virus [13] = assay: Displacement of aprotinin from Dengue virus NS2B-NS3 protease expressed in Escherichia coli BL 21 (DE3) by tryptophan fluorescence quenching assay
Outline: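 Tryptophan quenching assay: DEN protease (4 μM) incubated with inhibitor at 0–50 μM, and also with inhibitor (50 μM) plus aprotinin (10 μM). Enzyme and aprotinin autofluorescence measured as negative control. Fluorescence read at ex 280 nm, em 330 nm; triplicate.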

Dengue virus [14] = assay: Competitive inhibition of Dengue virus NS2B-NS3 protease expressed in Escherichia coli BL 21 (DE3) using Abz-Nle-Lys-Arg-Arg-Ser-3-(NO2)Tyr as substrate by Cornish-Bowden plot analysis; outline: as §2
Huh-7 [15] = assay: Cytotoxicity against human HuH7 cells at 50 uM after 48 hrs by firefly reporter assay; assay type: cell-based; conditions: huh-7, 48 h; outline: as §1
dengue virus type 2 [16] = assay: Antiviral activity against Dengue virus 2 infected in human Huh-7 cells assessed as inhibition of virus-induced plaque formation at 50 uM after 48; assay type: functional, organism-based
Outline: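 Huh-7 cells seeded in 12-well plates and pretreated with compound (50 μM) for 4 h. Infected for 1 h with dengue reporter virus (MOI 5) in the presence of compound, then medium replaced with compound-containing DMEM. Supernatant harvested at 48 h and filtered. Titer determined by plaque assay on Vero cells. Mean ± SD of three independent experiments.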

Huh-7 [17] = assay: Cytotoxicity against human HuH7 cells at >100 uM after 48 hrs by firefly reporter assay; assay type: cell-based; conditions: huh-7, 48 h; outline: as §1

Row | Compound | solubility [2] | EC50 (dengue virus type 2 [3]) | inhibition (Dengue virus [4]) | IC50 [7] | inhibition [8] | inhibition (West Nile virus) | inhibition (Dengue virus [9]) | inhibition (Dengue virus [10]) | Papp [11] | inhibition (Dengue virus [12]) | inhibition (Dengue virus [13]) | inhibition (Dengue virus [14]) | Activity (Huh-7 [1]) | Ki [5] | Ki [6] | Activity (Huh-7 [15]) | inhibition (dengue virus type 2 [16]) | Activity (Huh-7 [17])
1 | CCCC[C@H](NC(=O)[C@H](CCCCN)NC(=O)[C@H](CCCNC(=N)N)NC(=O)c1ccc(/C=C2\SC(=S)N(CCc3ccccc3)C2=O)cc1)C(N)=O | Insoluble | 25.6 µM | Active | 7.7 µM | 6.2% | 98.3% | 99.6% |  |  |  |  |  | Non-toxic | 5.1 µM | 13.6 µM |  |  | 
2 | CCCCC(C(=O)OC)N1C(=O)/C(=C/c2ccc(C(=O)N[C@@H](CCCNC(=N)N)C(=O)N[C@@H](CCCCN)C(=O)N[C@@H](CCCC)C(N)=O)cc2)SC1=S (some centres undefined) |  | 48.8 µM |  | 11.6 µM | 9% | 94.2% | 101% |  | 0.87 ×10⁻⁶ cm/s | Active |  |  |  | 5.3 µM | > 10 µM |  |  | 
3 | CCCC[C@H](NC(=O)[C@H](CCCCN)NC(=O)[C@H](CCCNC(=N)N)NC(=O)c1ccc(/C=C2\SC(=S)N(Cc3ccc(F)cc3)C2=O)cc1)C(N)=O |  |  |  | > 10 µM | 9.6% | 97.9% | 99.4% |  |  | Active |  |  |  | 7.9 µM | > 10 µM |  |  | 
4 | CCCC[C@H](NC(=O)[C@H](CCCCN)NC(=O)[C@H](CCCNC(=N)N)NC(=O)c1ccc(/C=C2\SC(=S)N(Cc3ccc(Cl)cc3)C2=O)cc1)C(N)=O | Insoluble | 31.5 µM |  | > 10 µM | 13.3% | 100% | 100% |  |  | Active |  |  | Non-toxic | 8.6 µM | > 10 µM | Toxic | Active | 
5 | CCCC[C@H](NC(=O)[C@H](CCCCN)NC(=O)[C@H](CCCNC(=N)N)NC(=O)c1ccc(/C=C2\SC(=S)N(Cc3ccccc3)C2=O)cc1)C(N)=O |  |  |  | 10.9 µM | 13.1% | 92.4% | 99.3% | Active |  |  |  |  |  | 5.5 µM | 8.8 µM |  |  | 

Now from value to compound, other results behind:

Row | solubility [2] | EC50 (dengue virus type 2 [3]) | inhibition (Dengue virus [4]) | IC50 [7] | inhibition [8] | inhibition (West Nile virus) | inhibition (Dengue virus [9]) | inhibition (Dengue virus [10]) | Papp [11] | inhibition (Dengue virus [12]) | inhibition (Dengue virus [13]) | inhibition (Dengue virus [14]) | Compound | Activity (Huh-7 [1]) | Ki [5] | Ki [6] | Activity (Huh-7 [15]) | inhibition (dengue virus type 2 [16]) | Activity (Huh-7 [17])
6 |  |  |  | 7.5 µM | 10.9% | 96.3% | 99.1% | Active |  |  |  |  | CCCC[C@H](NC(=O)[C@H](CCCCN)NC(=O)[C@H](CCCNC(=N)N)NC(=O)c1ccc(/C=C2\SC(=S)N(Cc3ccc(C)cc3)C2=O)cc1)C(N)=O |  | 7.6 µM | 6.2 µM |  |  | 
7 |  | > 50 µM |  | 2.9 µM | 17.3% | 57.9% | 98.6% |  |  |  | Dose-dependent effect | Active | CCCC[C@H](NC(=O)[C@H](CCCCN)NC(=O)[C@H](CCCNC(=N)N)NC(=O)c1ccc(/C=C2\SC(=O)N(Cc3ccccc3)C2=O)cc1)C(N)=O | Non-toxic | > 10 µM | 1.7 µM |  |  | 
8 |  | 16.7 µM | Active | 6.1 µM | 14.2% | 96.9% | 99.2% |  | 1.82 ×10⁻⁶ cm/s |  |  |  | CCCC[C@H](NC(=O)[C@H](CCCCN)NC(=O)[C@H](CCCNC(=N)N)NC(=O)c1ccc(/C=C2\SC(=S)N(C3CCCCC3)C2=O)cc1)C(N)=O | Non-toxic | 4.4 µM | 9.3 µM |  | Active | Toxic
9 |  | 37.2 µM |  | 3.5 µM | 15.3% | 57.8% | 96.8% |  | 0.82 ×10⁻⁶ cm/s |  | Dose-dependent effect | Active | CCCC[C@H](NC(=O)[C@H](CCCCN)NC(=O)[C@H](CCCNC(=N)N)NC(=O)c1ccc(/C=C2\SC(=O)N(CCc3ccccc3)C2=O)cc1)C(N)=O | Non-toxic | > 10 µM | 1.8 µM |  |  | 
10 |  | 37.3 µM |  | 7.9 µM | 15% | 99% | 99.6% | Active | 0.6 ×10⁻⁶ cm/s |  |  |  | CCCC[C@H](NC(=O)[C@H](CCCCN)NC(=O)[C@H](CCCNC(=N)N)NC(=O)c1ccc(/C=C2\SC(=S)N(Cc3ccc(OC)cc3)C2=O)cc1)C(N)=O |  | 8.3 µM | 7.8 µM |  |  | 
